# Compound activity as filed in PubChem.
# MEKK2mut PB1 HTS – signal of MEK5 binding to mutant human MEKK2 PB1 domain; bead flow cytometry, Alexa488-MEK5 binding to MEKK2 mutant; percent response, % at 10 µM; 0.35% of 290,000 active; in the data active = percent response above about 24%, passing the limit was not always enough
# MEKK2 WT-MEK5 – raises or lowers MEK5 binding to wildtype human MEKK2 PB1 domain; Q9Y2U5; bead flow cytometry, Alexa488-MEK5 binding to MEKK2 WT; actives lie on both sides; binding response (% of control), % at 10 µM; 1.1% of 290,000 active; AID 1531; in the data active = binding response below about 67% or above about 130%
# Efflux pump inh – blocks antifungal efflux pumps in multiplex yeast assay | S. cerevisiae Candida pump triplex, Nile Red efflux | inhibition, % at 10 µM | 0.44% of 330,000 active | AID 485275;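 active = plate passing quality check with inhibition over a set limit, or well fluorescence over plate mean plus 4 SD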;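 also: Nile Red retained in pooled yeast measured as flow cytometry median fluorescence; 0% = buffer negative control and 100% = Enniatin B positive control; higher means more Nile Red kept so more efflux inhibition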
# MEKK3 PB1 HTS – raises or lowers MEK5 binding to the human MEKK3 PB1 domain; Q99759; bead-based flow cytometry, Alexa488-MEK5 binding to MEKK3; actives lie on both sides; 0 = blocked by unlabeled MEK5, 100 = vehicle; binding response (% of control), % at 10 µM; 1.4% of 290,000 active; AID 1529;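 active = binding response more than 3 SD above or below the average of its plate-row segment, actives on both sides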;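 also: Alexa488 bead fluorescence after subtracting the streptavidin-only scavenger bead signal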
# ABCB1 inh – inhibitors of human ABCB1 transporter, ABCG2 counter-screen | P08183 | CCRF-Adr cells, JC-1 efflux, flow cytometry | inhibition, % at 6.6 µM | 0.067% of 190,000 active | AID 1326; in the data active = inhibition above about 40%;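 also: 0% = vehicle and 100% = reference inhibitor; higher value means more JC-1 retained so stronger ABCB1 efflux block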
# ABCG2 block – blocks JC-1 efflux by human ABCG2 transporter | Q9UNQ0 | inhibition, % at 6.6 µM | 0.1% of 190,000 active | IgMXP3 cells, flow cytometry;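 active = inhibition above 80%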;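 also: 0% = DMSO and 100% = nicardipine control wells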
#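 Test system: IgMXP3 (ABCG2) plus far-red-tagged CCRF-Adr (ABCB1) cells / Amount: 3 million cells/mL in well / Reagent: JC-1 transporter substrate / Timing: 10 min compound exposure, 25 °C / Signal: flow cytometry, 530 nm JC-1 signal / Read-out: percent efflux inhibition, scaled nicardipine 100% to DMSO 0% / Benchmarks: nicardipine as high control, DMSO as low control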
# An asterisk follows results filed as active; nt = no result shown; + = active, no number; [ ] = remark or other dose. Hits are enriched below; roughly 2.5% of the tested compounds scored in any of these assays.
SMILES,MEKK2mut PB1 HTS,MEKK2 WT-MEK5,Efflux pump inh,MEKK3 PB1 HTS,ABCB1 inh,ABCG2 block
O=C(Nc1cccc(S(=O)(=O)NC2=NCCC2)c1)c1c(F)cccc1Cl,nt,nt,0,nt,nt,nt
CC1(OC(=O)C2CCCC2)C(=O)C=C2C=C(c3ccsc3)N(CC3CC3)C=C2C1=O (stereo not drawn),4,85,0,106,nt,nt
Cc1cccc(Cn2c(=O)c3c(nc4n3CCN4Cc3ccco3)n(C)c2=O)c1,-16,2.0*[inhibitor],0,2.0*[inhibitor],4,30
Cc1ccccc1C(=O)Nc1ccc(C(=O)N/N=C/c2ccc(O)cc2)cc1,-22,59*[inhibitor],0,92,nt,nt
O=C(NCCN1CCCC1)C(c1ccccc1)c1ccccc1,3,102,0,101,nt,nt
O=C(c1nn(-c2ccccc2)c(=O)c2ccccc12)N1CCN(c2ncccn2)CC1,-5,94,0,103,1,3
CCCCn1nc2cc(C(=O)NC3CCCc4ccccc43)ccc2c1OCC (stereo not drawn),5,105,0,106,2,16
Cn1ccnc1SCC(=O)Nc1nc2c(F)c(F)c(F)cc2s1,-7,82,0,79,1,1
CCc1nnc(NS(=O)(=O)c2ccc(NC(=S)NC(=O)/C=C/c3ccc(C(C)C)cc3)cc2)s1,2,95,0,103,-1,-1
O=C(O)COc1ccc(/C=N/NC(=O)c2ccc(-c3csc(Nc4ccc(Cl)cc4)n3)cc2)cc1,-7,73,nt,60*[inhibitor],nt,nt
CNc1nc(C)cc(C)c1S(=O)(=O)c1ccc(Cl)cc1,-1,96,0,103,0,0
CCN1CCN(c2cc(C)c3cc(NC(=O)c4cnccn4)ccc3n2)CC1,19,119,0,100,-2,-4
CCc1ccc(-c2cc3c(=O)n(CC(=O)NCCCN4CCC(Cc5ccccc5)CC4)nc(C)n3n2)cc1,29*,203*,0,110,nt,nt
CCOc1ccc(CN2CCN(CC(O)Cn3c4ccccc4c4ccccc43)CC2)cc1 (stereo not drawn),9,138*,0,104,1,2
CN(C)c1ccc(/C=C/c2ccc3ccccc3[n+]2C)cc1,27,2.0*,29*,97,0,1
C(=N\NC1=Nc2cccc3cccc1c23)/c1ccccn1,1,8.0*,nt,95,-1,-1
CCOCCn1c(CN2CCN(C)CC2)nc2c1c(=O)n(C)c(=O)n2C,5,42*[inhibitor],0,46*[inhibitor],nt,nt
CC(C)c1ccc(-c2nc3ccccc3s2)cc1,4,-3.0*,0,104,nt,nt
Cc1nc(C2CCC3C4CCC5=CC(=O)CC[C@]5(C)C4CC[C@]23C)cs1 (stereo partly drawn),3,101,2.0*,112,nt,nt
O=C(Nc1cccc(S(=O)(=O)N2CCCC2)c1)c1ccc2c(c1)OCO2,10,107,0,108,1,53
Cc1ccc(C)c(OCCC(=O)OCC(=O)Nc2ccc(Cl)cn2)c1,nt,nt,0,nt,nt,nt
CCN(CC)CCNC(=S)Nc1ccc2nc(N3CCCC3)cc(C)c2c1,-2,103,0,112,0,-1
O=S(=O)(c1ccc(Br)cc1)N1CCCN(Cc2ccccc2F)CC1,0,102,6.8*,100,0,6
O=C(CN1C(=O)c2cccnc2Oc2ccc(Cl)cc21)Nc1ccccc1F,10,10*,1,101,nt,nt
C#CCOCCOCCOCCNc1nc(N2CCN(C(=O)CCCCCCCCCCNC(=O)[C@H]([C@@H](C)CC)n3cc(CCCCN=C(N)N)nn3)CC2)nc(N2CCN(C(=O)CCCCCCCCCCNC(=O)[C@H](CCCCN)n3cc(C[C@@H](C)CC)nn3)CC2)n1,nt,nt,85*,nt,nt,nt
SMILES,MEKK2mut PB1 HTS,MEKK2 WT-MEK5,Efflux pump inh,MEKK3 PB1 HTS,ABCB1 inh,ABCG2 block
Cc1ccc(-n2c(=O)c3cc4c(=O)n(-c5ccc(C)c(C)c5)c(=O)c4c(C(=O)c4ccc(C(=O)O)cc4)c3c2=O)cc1C,-12,29*[inhibitor],0,48*[inhibitor],nt,nt
O=C(NC12CC3CC(CC(C3)C1)C2)N(Cc1ccccc1)Cc1ccncc1,-3,96,0,98,4,3
O=C(COC(=O)c1ccc2c(c1)C(=O)N(c1cccc3ncccc13)C2=O)c1ccc(Cl)cc1,-2,80,0,70*[inhibitor],0,0
Cc1ccc(-c2nc3ccccc3n3c(C)nnc23)cc1,1,97,nt,101,2,51
CCCn1nc(C(=O)Nc2nnc(CC)s2)c2ccccc2c1=O,7,-5.0*,0,98,1,4
CCCN(C(=O)C(=O)Nc1ccc2nc3n(c(=O)c2c1)CCCCC3)c1ccc(OCC)cc1,-16,95,0,91,nt,nt
O=C(CSc1cccc[n+]1[O-])Nc1c(Br)cc([N+](=O)[O-])cc1Br,-2,96,0,94,0,0
OCC(O)[C@@H](O[C@H]1O[C@H](CO)[C@@H](O)[C@H](O)[C@H]1O)[C@H](O)[C@@H](O)CO (stereo partly drawn),nt,nt,0,nt,nt,nt
COc1ccccc1C(=O)Nc1ccc2c(c1)nc1n2CCN(C2CCCCC2)C1,12,-12*,0,92,nt,nt
CC(C)(C)NCC(O)c1ccc(O)c(CO)c1 (stereo not drawn),4,111,nt,104,nt,nt
CC(C)(C)NC(=O)c1ccc2nsnc2c1,-1,97,0,93,-1,6
COc1cc(O)c(CCO)c2c1C(=O)C[C@@H](C)O2,-16,-9.0*,0,87,2,4
O=C(CCC1CCCC1)NCc1ccccn1,-1,96,0,95,1,2
CCOC(=O)CC(c1ccc([N+](=O)[O-])cc1)n1c(C)ccc1C (stereo not drawn),-2,100,0,100,1,8
COc1cccc(/C=C2/Sc3ccc(C(=O)NCCN4CCCC4)cc3NC2=O)c1,30*,188*,0,109,nt,nt
COc1ccc(CN2CCN(S(=O)(=O)c3ccc(F)cc3)CC2)cc1OC,-18,22*[inhibitor],0,13*[inhibitor],0,1
Cc1cc(C)cc(NS(=O)(=O)c2cccs2)c1,3,104,0,103,nt,nt
